# Compounds with a hit are over-represented: about 1.7% of the library has one in this group of screens.
# TPT1 inhibitor – inhibitors of Candida albicans tRNA 2'-phosphotransferase TPT1. AID 1962. inhibition, % at 5 µM. recombinant caTPT1, FP RNA substrate dephosphorylation. 300,000 tested, 0.81% active;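 active = inhibition above the mean of all tested compounds plus 3 SD, set per screening campaign, cut at about 24% in these data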;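 note: plate controls were DMSO alone for no effect and ferristatin control at 100 nM for full effect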
# Rev-erbA mod – Rev-erb alpha (human) modulation; P20393; activity, % at 10 µM; 370,000 tested, 0.79% active; Rev-erbα–FITC-DNA binding, fluorescence polarization, 90 min;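 active = activity above about 14%, limit read from the data; passing the limit was not always enough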;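 note: 0% = DMSO wells with 35 nM protein and 100% = DMSO wells with 750 nM protein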
# HNF4A DNA FP – change in binding of human HNF4 alpha to DNA; P41235; HNF4a-FITC DNA binding, fluorescence polarization, 1 h; activity change, % at 10 µM; 360,000 tested, 0.3% active; AID 1224865; in the data active = activity change above about 30%, passing the limit was not always enough
# Target sequence (P41235 whole entry, looked up): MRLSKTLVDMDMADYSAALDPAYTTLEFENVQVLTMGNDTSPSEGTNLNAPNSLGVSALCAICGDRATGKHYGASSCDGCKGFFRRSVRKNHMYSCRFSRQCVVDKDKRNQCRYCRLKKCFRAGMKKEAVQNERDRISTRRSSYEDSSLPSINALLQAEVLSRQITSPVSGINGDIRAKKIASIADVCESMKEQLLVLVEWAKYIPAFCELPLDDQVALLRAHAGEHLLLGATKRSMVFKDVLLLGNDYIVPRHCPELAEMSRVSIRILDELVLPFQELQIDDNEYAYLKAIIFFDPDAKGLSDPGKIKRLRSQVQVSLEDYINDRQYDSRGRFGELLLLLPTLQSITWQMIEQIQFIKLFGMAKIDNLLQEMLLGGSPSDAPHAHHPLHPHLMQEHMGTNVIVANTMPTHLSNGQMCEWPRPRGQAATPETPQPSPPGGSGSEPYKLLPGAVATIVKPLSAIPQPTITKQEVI
# CSN deneddyl inh – inhibitors of human CSN-mediated cullin deneddylation; inhibition, % at 12.5 µM; Purified CSN, SCF-Nedd8-OG deneddylation, fluorescence polarization; 360,000 tested, 0.38% active; Q92905;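 active = pattern-corrected inhibition above about 35%, with an unprinted fluorescence ratio check between 0.5 and 1.5, limit read from the data, passing the limit was not always enough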;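 note: 0% = enzyme with substrate and 100% = substrate without enzyme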
#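 Test system: Human Csn5 produced in HEK293T cells | Compound: 12.5 µM single point | Times: 90 min, room temperature | Signal: Fluorescence polarization readout | Read-out basis: % inhibition of substrate cleavage by Csn5 | Controls: no-enzyme wells high, enzyme-with-substrate wells low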
# caTPT1 confirm – confirmation of Candida albicans TPT1 inhibitors | shares compounds with TPT1 inhibitor | recombinant caTPT1, fluorescence polarization, RNase T1 coupled | inhibition, % at 5 µM | 2,400 tested, 74% active;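 active = inhibition above the primary screen limit, the mean inhibition of all tested compounds plus 3 SD, cut at about 25% in these data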
# RNase T1 inh – blocks Aspergillus oryzae RNase T1, a TPT1 counter-screen. shares compounds with TPT1 inhibitor. RNase T1 cleavage, fluorescence polarization, 1536-well. 2,400 tested, 83% active. inhibition, % at 5 µM;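 active = inhibition above the solvent-only control well mean plus 3 SD, limit set per screening run, cut at about 23% in these data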;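 note: plate controls were DMSO wells with enzyme for no effect and wells without RNase T1 for full effect; inhibitors block cleavage so intact labeled substrate keeps polarization high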
# Target sequence (P00651 whole entry, looked up): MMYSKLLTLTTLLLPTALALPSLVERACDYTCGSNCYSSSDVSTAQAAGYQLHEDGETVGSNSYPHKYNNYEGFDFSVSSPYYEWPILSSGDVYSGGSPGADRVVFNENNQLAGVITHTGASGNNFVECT
# CSN deneddyl val – validation of inhibitors of human CSN-mediated cullin deneddylation; shares compounds with CSN deneddyl inh; Csn5 deneddylation of SCF-Nedd8OG, fluorescence polarization, 90 min; inhibition, % at 16.6 µM; 540 tested, 62% active; AID 720654; in the data active = inhibition above about 50%;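 note: 0% = DMSO with enzyme and 100% = no enzyme wells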
# MMP2 cntr CSN – blocks human MMP-2 in a CSN deneddylation counter-screen; inhibition, % at 16.6 µM; 540 tested, 33% active; shares compounds with CSN deneddyl inh; recombinant MMP-2, FRET substrate fluorescence, 60 min;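 active = corrected plate-normalized z-score of 5 or more, or -5 or less, or inhibition of 15% or more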;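 note: plate controls were DMSO wells with enzyme for no effect and buffer wells lacking MMP-2 for full effect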
# Thrombin cntr – thrombin (bovine) inhibition, counter-screen for CSN hits. bovine thrombin cleavage of Ub4-pepOG, fluorescence polarization. 540 tested, 49% active. shares compounds with CSN deneddyl inh. AID 720656. inhibition, % at 16.6 µM;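 active = inhibition at or above a set limit, with a fluorescence interference ratio between 0.5 and a set maximum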
# NR1D1 mod conf – Rev-erb alpha (human) modulation, hit confirmation; shares compounds with Rev-erbA mod; Rev-erb alpha FITC-DNA binding, fluorescence polarization, 90 min; activation, % at 25 µM; 3,000 tested, 61% active;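 active = activation at or above a set limit, or at least 3 SD above the negative control mean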;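 note: 0% = 35 nM protein with DMSO and 100% = 750 nM protein high control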
# RORg counter – counter-screen for Rev-erb alpha modulators: RORgamma DNA binding | shares compounds with Rev-erbA mod | purified RORgamma protein-FITC-DNA binding, fluorescence polarization | IC50, µM | 910 tested, 8% active;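 active = Compounds whose fitted half-maximal concentration for disrupting protein-DNA binding is below 10 micromolar; the record names Rev-erb in its text, so the target is in doubt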
# * = called active by the depositor; . = no result given; + = active, no number.
SMILES,TPT1 inhibitor,Rev-erbA mod,HNF4A DNA FP,CSN deneddyl inh,MMP2 cntr CSN,Thrombin cntr,others
CC(=O)c1ccc(NC(=O)c2cccc(S(=O)(=O)N3CCN(C)CC3)c2)cc1,-2,0,0,-2,.,.,
Cc1[nH]c2ccccc2c1C(=O)C(=O)N(C)C1CCCCC1,-1,3,5,-2,.,.,
O=C1C2C(CC3c4ccccc4CCN32)CN1c1ccccc1 (centres undefined),.,-7,.,.,.,.,
O=C(/C=C/Nc1ccc(Nc2ccccc2)cc1)c1cccs1,.,0,57*,37*,7,-2,CSN deneddyl val=94*
C=C(C)[C@@H]1CC=C(C)CC1,.,-3,.,.,.,.,
O=[N+]([O-])c1ccc(-c2nc(-c3cccs3)c(-c3cccs3)[nH]2)cc1,63*,24*,32,28,.,.,caTPT1 confirm=60*;RNase T1 inh=77*;NR1D1 mod conf=33*;RORg counter=>40
COc1cc(/C=C2\SC(=S)N(C(C(=O)O)c3ccccc3)C2=O)ccc1O (centres undefined),27*,19,23,39*,6,61*,caTPT1 confirm=28*;RNase T1 inh=41*;CSN deneddyl val=73*
CCc1ccc(Nc2n[n+](-c3ccccc3)c(-c3ccc(N(CC)CC)cc3)s2)cc1,105*,5,175,91*,-79*,-84,caTPT1 confirm=115*;RNase T1 inh=112*;CSN deneddyl val=13
CC(C)(C)OC(=O)N1C[C@@]23C[C@H](c4cccc(F)c4)[C@@H](C[C@@H]2S1(=O)=O)O3,.,-3,.,.,.,.,
Nc1cccc2c1C(=O)N(C(=O)/C=C/c1ccc(F)cc1)C2=O,-6,6,-6,37*,9,4,CSN deneddyl val=69*
COc1cc(/C=C2\SC(=S)N(NC(=O)c3ccncc3)C2=O)ccc1O,18,5,50*,39*,12,38*,CSN deneddyl val=68*
Oc1c(C=Nc2cccc3cccnc23)sc2ccccc12,172*,26*,.,.,.,.,caTPT1 confirm=152*;RNase T1 inh=138*;NR1D1 mod conf=36*;RORg counter=>40
N#C/C(=C\c1ccc(N2CCCCC2)o1)C(N)=O,+,7,168,106*,-10,15,caTPT1 confirm=171*;RNase T1 inh=164*;CSN deneddyl val=198*
COc1cc(/C=C2/SC(=S)N(Cc3ccccc3)C2=O)ccc1O,24*,-4,69*,57*,-7,52,caTPT1 confirm=37*;RNase T1 inh=46*;CSN deneddyl val=58*
CC(C)(C)NC(=O)[C@@H](c1cccnc1)N(C(=O)c1ccco1)c1ccc(C(C)(C)C)cc1,.,-1,.,.,.,.,
CCN1/C(=C/c2ccc3cc(C)ccc3[n+]2CC)Sc2ccccc21,84*,111*,119*,72*,-23*,-61,caTPT1 confirm=97*;RNase T1 inh=103*;CSN deneddyl val=66*;NR1D1 mod conf=101*;RORg counter=>40
CN(C)c1ccc(/C=C(/C(=O)c2ccc(Cl)cc2Cl)n2cncn2)cc1,121*,21*,92*,79*,-23*,70*,caTPT1 confirm=132*;RNase T1 inh=131*;CSN deneddyl val=93*;NR1D1 mod conf=18*
CCOc1cccc(-c2nnc3n2N=C(c2ccc(OC)cc2)CS3)c1,.,6,.,.,.,.,
O=C1/C(=C\c2ccc(O)c(O)c2)SC(=S)N1Cc1ccccc1,.,-2,68*,55*,5,68*,CSN deneddyl val=31
NC(=S)N/N=C/c1ccc(-c2cc(Cl)cc(Cl)c2)o1,6,-2,14,13,.,.,
Cc1cc(C)c2c(N)c(C(=O)c3ccc(Cl)cc3)sc2n1,-3,2,1,-9,.,.,
O=C(CSc1nc(-c2ccc(F)cc2)nc2c1Cc1ccccc1O2)Nc1cccc(C(=O)O)c1,.,-2,-87,43*,30*,6,CSN deneddyl val=6
Cc1nc2ccc(C(=O)N3CCN(C(=O)OCc4ccccc4)CC3)cc2n1C1CCCC1,.,-5,.,.,.,.,
CN(C)c1ccc(/C=C(\C#N)C(=O)Nc2nc3c(s2)CCN(Cc2ccccc2)C3)cc1,+,28*,66,29,.,.,caTPT1 confirm=132*;RNase T1 inh=146*;NR1D1 mod conf=22*
Cc1cc(NS(=O)(=O)c2ccc(NC(=O)CSc3nnc(-c4ccncc4)n3Cc3ccco3)cc2)nc(C)n1,.,3,.,.,.,.,
SMILES,TPT1 inhibitor,Rev-erbA mod,HNF4A DNA FP,CSN deneddyl inh,MMP2 cntr CSN,Thrombin cntr,others
Cc1ccc(/C=C2\SC(=S)N(Cc3ccccc3)C2=O)o1,39*,-1,26,115*,9,24*,CSN deneddyl val=108*
CCOc1cc(/C=C2\SC(=S)N(C(C(=O)O)c3ccccc3)C2=O)ccc1O (centres undefined),45*,5,25,41*,1,55*,caTPT1 confirm=48*;RNase T1 inh=61*;CSN deneddyl val=81*
C[C@@H](O)[C@H]1C(=O)N2C(C(=O)O)=C(S[C@@H]3CN[C@H](CNS(N)(=O)=O)C3)[C@H](C)[C@H]12,.,3,.,.,.,.,
C[C@@H]1COc2cc(NCCO)ccc2S(=O)(=O)N1,.,6,.,.,.,.,
COc1ccc(N2CCN(C(=O)c3ccc4c(c3)NC(=O)C(CSCc3ccccc3F)N4)CC2)cc1 (centres undefined),.,-3,34,2,.,.,
Nc1cccc2c1C(=O)N(C(=O)c1ccco1)C2=O,-12,5,-3,2,.,.,
CCN1C(=O)/C(=C2/Sc3ccccc3N2CC)S/C1=N\c1ncn[nH]1,36*,19*,22,136,.,.,caTPT1 confirm=57*;RNase T1 inh=69*;NR1D1 mod conf=-4
CCOC(=O)/C(=C\C=C1/Sc2ccccc2N1CC)C(C)=O,186*,27*,180,77,.,.,caTPT1 confirm=196*;RNase T1 inh=176*;NR1D1 mod conf=6
CCN(CC)c1ccc(/C=C(/C#N)c2nc3ccccc3[nH]2)c(OC(C)C)c1,163*,39*,53,-65,.,.,caTPT1 confirm=163*;RNase T1 inh=149*;NR1D1 mod conf=46*;RORg counter=>40
O=C(NNc1nc2ccccc2s1)c1ccccc1F,-4,-3,2,0,.,.,
CCn1c(SCCC(=O)O)nnc1-c1cccnc1,-3,-2,-3,0,.,.,
C#CCCC(=O)Nc1sc2c(c1-c1nc3ccccc3s1)CCN(C(C)C)C2,.,1,.,.,.,.,
CC1(C)CC(=O)C2=C(C1)OC(N)=C(C#N)C2CCc1ccccc1 (centres undefined),-3,7,-3,4,.,.,
COc1cc(OC)cc(C(=O)NCCN2C(=O)C3C4C=CC(C4)C3C2=O)c1 (centres undefined),.,-2,.,.,.,.,
